# Experimental data from ChEMBL document CHEMBL3112420, “Discovery of 8-cyclopentyl-2-[4-(4-methyl-piperazin-1-yl)-phenylamino]-7-oxo-7,8-dihydro-pyrido[2,3-d]pyrimidine-6-carbonitrile (7x) as a potent inhibitor of cyclin-dependent kinase 4 (CDK4) and AMPK-related kinase 5 (ARK5)” (J Med Chem, 2014).
# Activity calls are given as the source filed them. No cut-off for these calls is given here.
# Legend:
# MDA-MB-468 = assay: Cytotoxicity against human MDA-MB-468 cells after 96 hrs by Cell-Titer Blue assay; assay type: functional; settings: MDA-MB-468, 96 h
# CDK6/cyclin D1 = CDK6/cyclin D1 (Homo sapiens, UniProt Q00534); assay: Inhibition of CDK6/cyclinD1 (unknown origin); assay type: protein-complex assay
# CDK6/cyclin D1, sequence (P24385 whole entry): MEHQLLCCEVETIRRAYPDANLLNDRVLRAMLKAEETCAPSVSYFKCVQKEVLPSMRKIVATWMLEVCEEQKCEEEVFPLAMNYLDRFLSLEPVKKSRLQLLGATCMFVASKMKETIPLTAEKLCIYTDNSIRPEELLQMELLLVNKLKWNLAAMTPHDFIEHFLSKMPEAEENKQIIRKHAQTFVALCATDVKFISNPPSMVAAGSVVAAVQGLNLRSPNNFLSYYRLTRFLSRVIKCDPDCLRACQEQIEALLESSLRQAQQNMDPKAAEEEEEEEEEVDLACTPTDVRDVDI
# CDK6/cyclin D1, sequence (Q00534 whole entry): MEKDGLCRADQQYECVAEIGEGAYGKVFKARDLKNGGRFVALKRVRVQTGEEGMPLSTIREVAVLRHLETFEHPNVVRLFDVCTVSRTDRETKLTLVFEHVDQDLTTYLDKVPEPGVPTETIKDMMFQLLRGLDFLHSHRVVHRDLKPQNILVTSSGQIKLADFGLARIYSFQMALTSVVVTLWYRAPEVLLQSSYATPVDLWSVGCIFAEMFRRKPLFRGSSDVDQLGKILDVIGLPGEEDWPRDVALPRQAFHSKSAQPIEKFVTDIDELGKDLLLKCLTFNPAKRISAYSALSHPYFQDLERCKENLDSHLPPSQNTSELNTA
# A549 = assay: Cytotoxicity against human A549 cells after 96 hrs by Cell-Titer Blue assay; assay type: functional; settings: A549, 96 h
# [1] = target: Fibroblast growth factor receptor 1 (Homo sapiens, UniProt P11362); assay: Inhibition of FGFR1 (unknown origin)
# Fibroblast growth factor receptor 1, sequence (P11362 whole entry): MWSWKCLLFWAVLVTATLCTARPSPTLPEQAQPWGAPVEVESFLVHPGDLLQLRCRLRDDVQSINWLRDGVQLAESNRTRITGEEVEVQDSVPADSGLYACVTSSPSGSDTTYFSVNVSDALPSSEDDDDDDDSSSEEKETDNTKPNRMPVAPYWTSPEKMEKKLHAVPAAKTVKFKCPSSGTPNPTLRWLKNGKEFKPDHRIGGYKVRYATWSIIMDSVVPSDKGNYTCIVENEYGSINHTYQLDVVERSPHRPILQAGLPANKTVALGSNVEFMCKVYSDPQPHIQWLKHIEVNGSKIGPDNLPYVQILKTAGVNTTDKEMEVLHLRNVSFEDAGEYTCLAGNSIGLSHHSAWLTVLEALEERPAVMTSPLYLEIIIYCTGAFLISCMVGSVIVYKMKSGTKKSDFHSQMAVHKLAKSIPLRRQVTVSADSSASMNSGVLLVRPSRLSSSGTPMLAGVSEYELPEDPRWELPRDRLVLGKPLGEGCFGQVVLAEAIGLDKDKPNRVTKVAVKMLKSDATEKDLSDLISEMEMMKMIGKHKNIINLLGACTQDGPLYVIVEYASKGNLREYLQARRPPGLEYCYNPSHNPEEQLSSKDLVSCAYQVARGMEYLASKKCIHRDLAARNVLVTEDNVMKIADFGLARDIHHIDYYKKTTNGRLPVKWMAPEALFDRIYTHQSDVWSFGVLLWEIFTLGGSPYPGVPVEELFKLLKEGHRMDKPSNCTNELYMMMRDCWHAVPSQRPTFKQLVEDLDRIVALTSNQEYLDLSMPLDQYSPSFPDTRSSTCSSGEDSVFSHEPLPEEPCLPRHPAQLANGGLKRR
# MCF7 = assay: Induction of apoptosis in human MCF7 cells assessed as PARP cleavage at 1 to 10 uM after 24 hrs by Western blotting analysis; assay type: functional, cell-based
# HeLa = assay: Cytotoxicity against human HeLa cells after 96 hrs by Cell-Titer Blue assay; assay type: functional
# [2] = target: Cyclin-dependent kinase 4/cyclin D1 (Homo sapiens) (UniProt P11802+P24385); assay: Inhibition of recombinant CDK4/cyclinD1 in human MDA-MB-231 cells assessed as inhibition of retinoblastoma phosphorylation at Ser780 at 0.5 to 5 uM after 24 hrs by Western blotting analysis; assay type: cell-based
# In short: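 Breast carcinoma cells were given increasing concentrations for 24 h. Total lysates (100 μg, 10% SDS-PAGE) were immunoblotted with antibodies against Ser780-phosphorylated and non-phosphorylated RB. Bands were read on an infrared scanning system.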
# MDA-MB-231 [3] = assay: Antitumor activity against ip dosed human MDA-MB-231 cells xenografted in NCR nude mouse assessed as inhibition of tumor growth administered as […] on alternative days measured every 2 days up to 21 days; assay type: functional, organism-based
# In short: (§1)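 MDA-MB-231 cells orthotopically implanted into mammary fat pads of 6–8 week old female nude mice (n=11 per group). Dosing began when average tumour volume reached 100 mm3. Lactate salt in PBS or vehicle was given intraperitoneally every other day (Q2D). Tumour volumes and body weights were recorded every 2 days over 21 days; mean ± SEM.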
# MDA-MB-231 [4] = assay: Antitumor activity against human MDA-MB-231 cells xenografted in NCR nude mouse assessed as decrease in tumor weight at 50 mg/kg, ip […] administered on alternative days measured every 2 days up to 21 days; assay type: functional, organism-based; parameters: dose 50 mg/kg; in short: as §1
# [5] = Cytotoxicity against human SNU398 cells after 96 hrs by Cell-Titer Blue assay; assay type: functional; settings: SNU-398, 96 h
# [6] = Toxicity in CD-1 mouse […] assessed as survival rate at 200 mg/kg, ip administered for 5 days measured after 10 days; assay type: organism-based; parameters: dose 200 mg/kg, route intraperitoneal; settings: in vivo
# In short: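 Female CD-1 mice (n=3) were given 200 mg/kg ip on 5 consecutive days. They were then monitored for signs of toxicity, with survival followed beyond 10 days after injection. This came after an initial single-dose test at 100 or 200 mg/kg ip with 7-day monitoring.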
smiles,measurement,setting,value
CN1CCN(c2ccc(Nc3ncc4cc(C#N)c(=O)n(C5CCCC5)c4n3)cc2)CC1 [NARAZACICLIB],GI50,MDA-MB-468,2000 nM
same,IC50,CDK6/cyclin D1,9.82 nM
same,GI50,A549,200 nM
same,IC50,[1],26 nM
same,Activity,MCF7,Active
same,GI50,HeLa,750 nM
same,inhibition,[2],Active
same,inhibition,MDA-MB-231 [3],Dose-dependent effect
same,Activity,MDA-MB-231 [4],Active
same,GI50,[5],200 nM
same,survival at 240 h,[6],100%
